Converted amounts (≈) assume the structure as drawn. The source made the active and inactive calls. The calls are words filed in the database; no cut-off is given here.
Tests used:
Human alphaherpesvirus 2 [1] = experiment: Antiviral activity against Herpes simplex virus 2 Magill infected in guinea pig assessed as prevention of death at 10% compound concentration treated intravaginally bid for 4 days measured on day 16 post-infection; type: functional, organism-based
How it was run: (§1)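 Animals were infected intravaginally with 1 × 10^2.82 PFU in 0.1 mL. Drug ointments were given intravaginally starting 4 h postinfection, then twice daily for 4 days, filling the vagina. Clinical signs were scored as animals positive/infected. Cure meant no symptoms, or symptoms healed by day 16 postinfection; it was reported as cured/infected.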

Human alphaherpesvirus 2 [2] = experiment: Antiviral activity against Herpes simplex virus 2 Magill infected in guinea pig assessed as prevention of inflammation at 10% compound concentration treated intravaginally bid for 4 days measured on day 16 post-infection; type: functional, organism-based; how it was run: as §1
Human alphaherpesvirus 2 [3] = experiment: Antiviral activity against Herpes simplex virus 2 Magill infected in guinea pig assessed as prevention of paralysis at 10% compound concentration treated intravaginally bid for 4 days measured on day 16 post-infection; type: functional, organism-based; how it was run: as §1
Human alphaherpesvirus 2 [4] = experiment: Antiviral activity against Herpes simplex virus 2 Magill infected in guinea pig assessed as cured animal at 10% compound concentration treated intravaginally bid for 4 days measured on day 16 post-infection; type: functional, organism-based; how it was run: as §1
Human alphaherpesvirus 2 [5] = experiment: Antiviral activity against Herpes simplex virus 2 Magill infected in guinea pig assessed as prevention of vesiculation of labia and vulva at 10% compound concentration treated intravaginally bid for 4 days measured on day 16 post-infection; type: functional, organism-based; how it was run: as §1
Human alphaherpesvirus 2 [6] = experiment: Antiviral activity against Herpes simplex virus 2 Magill infected in guinea pig assessed as prevention of vaginal discharge at 10% compound concentration treated intravaginally bid for 4 days measured on day 16 post-infection; type: functional, organism-based; how it was run: as §1
Human alphaherpesvirus 1 [7] = experiment: Antiviral activity against Herpes simplex virus 1 assessed as plaque reduction at 0.18 x 10^-5 M by cell-based assay relative to vidarabine; type: functional
How it was run: (§2)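 HSV-1 plaque-reduction assay by the Hsiung–Melnick procedure. Challenge was 125-300 plaque-forming units. An ara-A control was run alongside each sample at the same molar concentration with an identical virus challenge. Data were confirmed by duplicate assay (±10%).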

Human alphaherpesvirus 1 [8] = experiment: Antiviral activity against Herpes simplex virus 1 assessed as plaque reduction at 1.76 x 10^-5 M by cell-based assay relative to control; type: functional; how it was run: as §2
Adenosine deaminase = biological target: T1, Adenosine deaminase (Bos taurus, UniProt P56658); experiment: Activity of calf mucosal adenosine deaminase assessed as enzyme-mediated drug metabolism by liquid chromatographic analysis; type: ADME; conditions: cattle
T1 sequence (P56658 whole entry): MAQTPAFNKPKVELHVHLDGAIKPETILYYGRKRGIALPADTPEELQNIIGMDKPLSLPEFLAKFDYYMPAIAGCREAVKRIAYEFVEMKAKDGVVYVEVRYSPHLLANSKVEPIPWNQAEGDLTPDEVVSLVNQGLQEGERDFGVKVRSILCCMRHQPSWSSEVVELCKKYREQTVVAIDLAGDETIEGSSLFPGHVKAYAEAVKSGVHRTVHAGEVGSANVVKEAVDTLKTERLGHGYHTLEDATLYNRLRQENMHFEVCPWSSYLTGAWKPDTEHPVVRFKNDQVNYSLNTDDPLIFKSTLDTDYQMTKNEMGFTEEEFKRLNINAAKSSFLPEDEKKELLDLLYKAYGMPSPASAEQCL
How it was run: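 Drug exposed to the deaminase, with enzyme level also raised 10- and 100-fold. Reaction mixtures analysed by reverse-phase C18 LC (aqueous acetonitrile eluent, 254-nm UV detection) for unchanged substrate.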

[9] = Aqueous solubility of the compound at pH 7; type: physicochemical
Human alphaherpesvirus 1 [10] = experiment: Antiviral activity against Herpes simplex virus 1 assessed as plaque reduction at 1.76 x 10^-5 M by cell-based assay relative to vidarabine; type: functional; how it was run: as §2
Human alphaherpesvirus 1 [11] = experiment: Antiviral activity against Herpes simplex virus 1 assessed as plaque reduction at 0.18 x 10^-5 M by cell-based assay relative to control; type: functional; how it was run: as §2
Human alphaherpesvirus 1 [12] = experiment: Antiviral activity against Herpes simplex virus 1 assessed as plaque reduction at 1.71 x 10^-5 M by cell-based assay relative to vidarabine; type: functional; how it was run: as §2
Human alphaherpesvirus 1 [13] = experiment: Antiviral activity against Herpes simplex virus 1 assessed as plaque reduction at 0.53 x 10^-5 M by cell-based assay relative to vidarabine; type: functional; how it was run: as §2
Human alphaherpesvirus 1 [14] = experiment: Antiviral activity against Herpes simplex virus 1 assessed as plaque reduction at 0.53 x 10^-5 M by cell-based assay relative to control; type: functional; conditions: Human alphaherpesvirus 1, read-out: INH; how it was run: as §2
Human alphaherpesvirus 1 [15] = experiment: Antiviral activity against Herpes simplex virus 1 assessed as plaque reduction at 1.83 x 10^-5 M by cell-based assay relative to control; type: functional; how it was run: as §2
Human alphaherpesvirus 2 [16] = experiment: Antiviral activity against Herpes simplex virus 2 Magill infected in guinea pig assessed as prevention of vaginal discharge at 3% compound concentration treated intravaginally bid for 4 days measured on day 16 post-infection; type: functional, organism-based; how it was run: as §1
Human alphaherpesvirus 2 [17] = experiment: Antiviral activity against Herpes simplex virus 2 Magill infected in guinea pig assessed as prevention of vulvo-vaginal swelling at 3% compound concentration treated intravaginally bid for 4 days measured on day 16 post-infection; type: functional, organism-based; how it was run: as §1
Human alphaherpesvirus 2 [18] = experiment: Antiviral activity against Herpes simplex virus 2 Magill infected in guinea pig assessed as prevention of paralysis at 3% compound concentration treated intravaginally bid for 4 days measured on day 16 post-infection; type: functional, organism-based; how it was run: as §1
Cavia porcellus [19] = species: Cavia porcellus; experiment: Toxicity in albino guinea pig assessed as death at 3% compound concentration treated intravaginally bid for 4 days; type: organism-based; conditions: in vivo, other, 96 h
How it was run: (§3)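 Uninfected control animals received drug ointment intravaginally (topical), twice daily for 4 days, in an amount enough to fill the vagina.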

Human alphaherpesvirus 1 [20] = experiment: Antiviral activity against Herpes simplex virus 1 assessed as plaque reduction at 1.83 x 10^-5 M by cell-based assay relative to vidarabine; type: functional; conditions: Human alphaherpesvirus 1, read-out: INH; how it was run: as §2
Human alphaherpesvirus 2 [21] = experiment: Antiviral activity against Herpes simplex virus 2 Magill infected in guinea pig assessed as prevention of vesiculation of labia and vulva at 3% compound concentration treated intravaginally bid for 4 days measured on day 16 post-infection; type: functional, organism-based; how it was run: as §1
Human alphaherpesvirus 2 [22] = experiment: Antiviral activity against Herpes simplex virus 2 Magill infected in guinea pig assessed as prevention of death at 3% compound concentration treated intravaginally bid for 4 days measured on day 16 post-infection; type: functional, organism-based; how it was run: as §1
Human alphaherpesvirus 2 [23] = experiment: Antiviral activity against Herpes simplex virus 2 Magill infected in guinea pig assessed as prevention of inflammation at 3% compound concentration treated intravaginally bid for 4 days measured on day 16 post-infection; type: functional, organism-based; how it was run: as §1
Cavia porcellus [24] = species: Cavia porcellus; experiment: Toxicity in albino guinea pig assessed as development of erythema at 3% compound concentration treated intravaginally bid for 4 days; type: organism-based; conditions: in vivo, other, 96 h; how it was run: as §3
Human alphaherpesvirus 1 [25] = experiment: Antiviral activity against Herpes simplex virus 1 assessed as plaque reduction at 0.17 x 10^-5 M by cell-based assay relative to control; type: functional; how it was run: as §2
Human alphaherpesvirus 1 [26] = experiment: Antiviral activity against Herpes simplex virus 1 assessed as plaque reduction at 0.17 x 10^-5 M by cell-based assay relative to vidarabine; type: functional; how it was run: as §2
Human alphaherpesvirus 1 [27] = experiment: Antiviral activity against Herpes simplex virus 1 assessed as plaque reduction at 1.75 x 10^-5 M by cell-based assay relative to control; type: functional; how it was run: as §2
Human alphaherpesvirus 1 [28] = experiment: Antiviral activity against Herpes simplex virus 1 assessed as plaque reduction at 1.75 x 10^-5 M by cell-based assay relative to vidarabine; type: functional; how it was run: as §2
Human alphaherpesvirus 1 [29] = experiment: Antiviral activity against Herpes simplex virus 1 assessed as plaque reduction at 5.47 x 10^-5 M by cell-based assay relative to vidarabine; type: functional; how it was run: as §2

SMILES: Nc1ncnc2c1ncn2[C@@H]1O[C@H](COP(=O)(O)O)[C@@H](O)[C@@H]1O
- Activity (Human alphaherpesvirus 2 [1]): Active
- Activity (Human alphaherpesvirus 2 [2]): Active
- Activity (Human alphaherpesvirus 2 [3]): Active
- Activity (Human alphaherpesvirus 2 [4]): Active
- Activity (Human alphaherpesvirus 2 [5]): Active
- Activity (Human alphaherpesvirus 2 [6]): Active

SMILES: CCC(=O)O[C@H]1[C@H](O)[C@@H](CO)O[C@H]1n1cnc2c(N)ncnc21
- inhibition at 1.8 µM (Human alphaherpesvirus 1 [7]): 36%
- inhibition at 17.6 µM (Human alphaherpesvirus 1 [8]): 35%
- Stability (Adenosine deaminase): Stable
- solubility ([9]; buffer): soluble
- inhibition at 17.6 µM (Human alphaherpesvirus 1 [10]): 88%
- inhibition at 1.8 µM (Human alphaherpesvirus 1 [11]): 4%

SMILES: CC(C)C(=O)O[C@H]1[C@H](OC(=O)C(C)C)[C@@H](CO)O[C@H]1n1cnc2c(N)ncnc21
- inhibition at 17.1 µM (Human alphaherpesvirus 1 [12]): 90%
- inhibition at 5.3 µM (Human alphaherpesvirus 1 [13]): 73%
- inhibition at 5.3 µM (Human alphaherpesvirus 1 [14]): 0%
- Stability (Adenosine deaminase): Stable
- solubility ([9]; aqueous, read-out: solubility): 420 µg/mL (≈ 1030 µM)

SMILES: CCC(=O)O[C@H]1[C@H](OC(=O)CC)[C@@H](CO)O[C@H]1n1cnc2c(N)ncnc21
- inhibition at 18.3 µM (Human alphaherpesvirus 1 [15]): 15%
- Activity (Human alphaherpesvirus 2 [16]): Active
- Activity (Human alphaherpesvirus 2 [17]): Active
- inhibition at 1.8 µM (Human alphaherpesvirus 1 [7]): 60%
- Activity (Human alphaherpesvirus 2 [18]): Active
- Activity (Cavia porcellus [19]): Toxic
- Stability (Adenosine deaminase): Stable
- inhibition at 18.3 µM (Human alphaherpesvirus 1 [20]): 90%
- solubility ([9]; aqueous, read-out: solubility): 4500 µg/mL (≈ 11900 µM)
- Activity (Human alphaherpesvirus 2 [21]): Active
- Activity (Human alphaherpesvirus 2 [22]): Active
- Activity (Human alphaherpesvirus 2 [23]): Active
- Activity (Cavia porcellus [24]): Toxic

SMILES: CC(=O)O[C@H]1[C@H](O)[C@H](n2cnc3c(N)ncnc32)O[C@@H]1CO
- inhibition at 17.1 µM (Human alphaherpesvirus 1 [12]): 87%
- inhibition at 1.7 µM (Human alphaherpesvirus 1 [25]): 9%
- inhibition at 1.7 µM (Human alphaherpesvirus 1 [26]): 36%
- Stability (Adenosine deaminase): Unstable
- solubility ([9]; buffer): soluble

SMILES: CC(C)C(=O)O[C@H]1[C@H](O)[C@H](n2cnc3c(N)ncnc32)O[C@@H]1CO
- inhibition at 17.5 µM (Human alphaherpesvirus 1 [27]): 99%
- inhibition at 1.8 µM (Human alphaherpesvirus 1 [7]): 60%
- Stability (Adenosine deaminase): Unstable
- solubility ([9]; buffer): soluble
- inhibition at 1.8 µM (Human alphaherpesvirus 1 [11]): 26%
- inhibition at 17.5 µM (Human alphaherpesvirus 1 [28]): 90%

SMILES: Nc1ncnc2c1ncn2[C@@H]1O[C@H](CO)[C@@H](OC(=O)c2ccccc2)[C@@H]1OC(=O)c1ccccc1
- Stability (Adenosine deaminase): Stable
- solubility ([9]; aqueous, read-out: solubility): < 10 µg/mL
- inhibition at 54.7 µM (Human alphaherpesvirus 1 [29]): 100%

From ChEMBL document CHEMBL3228031, “Prodrugs of 9-(beta-D-arabinofuranosyl)adenine 2. Synthesis and evaluation of a number of 2',3'- and 3',5'-di-O-acyl derivatives” (J Med Chem, 1979)
